Assay outcomes: PubChem, several laboratories
The list is not random: actives were taken first. Their share in the collection is about 5%.
CSC inhib – cancer stem cell viability inhibitors, primary screen, luminescence; cancer stem cell-like cells viability; hit rate 1.1% among 300,000; inhibition, % at 7.5 µM; in the data active = inhibition above about 75%; tested in HMLE shEcad cells
Beta cell apopt – inhibitors of cytokine-induced beta cell apoptosis, primary screen, luminescence; hit rate 0.8% among 300,000; protection from apoptosis, % (concentration not given with the values); INS-1E cytokine-induced death, ATP luminescence, 48 h; percent of positive-control rescue, neutral wells zero;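 active = Every replicate reaches about 75%, or at least half do and their mean reaches it too, limit read from the data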;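 also: higher means more ATP so stronger rescue from cytokine killing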
XBP1 UPR activ – activators of adaptive XBP1 UPR arm, primary screen, cell-based, CHO-XBP1 luciferase reporter, luminescence, uHTS; AID 463104, 2010; activation, % at 20 µM; IRE1-XBP1 UPR activation; percent of tunicamycin response, DMSO as zero; hit rate 0.33% among 330,000;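 active = versus positive control, 20 µM dose yields 30% or more activation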
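Signal: luciferase luminescence; Assay system: CHO-XBP1 luciferase reporter cells; Amount: one thousand reporter cells per well; Dosing: 20 µM single concentration, DMSO 1%; Benchmarks: high control tunicamycin 10 µg/mL final, low control DMSO vehicle only; Schedule: 6 h compound exposure at 37 °C, 5% CO2; Evaluation: percent activation relative to tunicamycin reference.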
CHOP UPR activ – activators of apoptotic CHOP UPR arm, primary screen, cell-based, CHO-CHOP luciferase reporter, luminescence, uHTS. activation, % at 10 µM. hit rate 0.34% among 330,000. AID 449763, 2010. UPR activation; percent of tunicamycin response over DMSO baseline;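 active = at 10 µM dose, activation of 40% or more, normalized to positive control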
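System: CHO-CHOP luciferase reporter cell line | Buffer or medium: F12 medium containing 10% fetal bovine serum | Doses: One dose, 10 µM in 0.5% DMSO | Times: 6 h compound exposure at 37 °C after overnight seeding | Signal: Luciferase luminescence | Read-out: % activation vs tunicamycin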
T cruzi repl – inhibitors of intracellular T. cruzi growth, primary screen, luminescence, NIH3T3 host cells. inhibition, % (no concentration beside the values). T. cruzi beta-gal in NIH3T3, 90 h. hit rate 1.4% among 300,000. AID 1885, 2009;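 active = mean inhibition across valid replicates above about 55%, limit read from the data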;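 also: signal also drops with host cell toxicity which is not excluded here; higher percent means less beta-gal luminescence so fewer parasites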
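assay system = mouse NIH/3T3 fibroblasts infected with β-gal-expressing T. cruzi Tulahuen C4 | input = 5,000 NIH/3T3 host cells per well | buffer or medium = DMEM plus 2% FBS | timing = 3 h host attachment, then at least 90 h co-culture | measured by = GalScreen luminescence, 60 min | evaluation = luminescence reflecting intracellular parasite burden, expressed as percent inhibition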
Mdm2 MdmX PPI – inhibitors of human Mdm2-MdmX association, primary screen, cell-based, luminescence, split luciferase, SaOS-2, uHTS. Protein Mdm4 (Homo sapiens) + E3 ubiquitin-protein ligase Mdm2 (Homo sapiens), …. SaOS-2 split-luciferase Mdm2/MdmX complementation. inhibition, % at 8 µM. hit rate 3% among 330,000. AID 485346, 2010;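 active = inhibition of at least 50% at 8 µM in the primary screen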
Target sequence (O15151 whole entry, looked up): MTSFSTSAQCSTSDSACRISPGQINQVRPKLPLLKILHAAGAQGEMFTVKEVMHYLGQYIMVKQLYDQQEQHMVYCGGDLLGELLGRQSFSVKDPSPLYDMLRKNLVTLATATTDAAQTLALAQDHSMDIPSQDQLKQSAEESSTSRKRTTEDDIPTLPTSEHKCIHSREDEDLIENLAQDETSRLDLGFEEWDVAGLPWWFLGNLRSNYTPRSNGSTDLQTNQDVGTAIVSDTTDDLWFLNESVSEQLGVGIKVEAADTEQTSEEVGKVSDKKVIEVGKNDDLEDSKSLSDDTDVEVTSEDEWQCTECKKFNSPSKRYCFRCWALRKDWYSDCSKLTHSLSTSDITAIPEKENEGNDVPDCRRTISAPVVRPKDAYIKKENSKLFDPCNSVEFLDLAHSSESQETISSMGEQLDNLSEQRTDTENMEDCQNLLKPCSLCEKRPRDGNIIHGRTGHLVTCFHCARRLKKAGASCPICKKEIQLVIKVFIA
Target sequence (Q00987 whole entry, looked up): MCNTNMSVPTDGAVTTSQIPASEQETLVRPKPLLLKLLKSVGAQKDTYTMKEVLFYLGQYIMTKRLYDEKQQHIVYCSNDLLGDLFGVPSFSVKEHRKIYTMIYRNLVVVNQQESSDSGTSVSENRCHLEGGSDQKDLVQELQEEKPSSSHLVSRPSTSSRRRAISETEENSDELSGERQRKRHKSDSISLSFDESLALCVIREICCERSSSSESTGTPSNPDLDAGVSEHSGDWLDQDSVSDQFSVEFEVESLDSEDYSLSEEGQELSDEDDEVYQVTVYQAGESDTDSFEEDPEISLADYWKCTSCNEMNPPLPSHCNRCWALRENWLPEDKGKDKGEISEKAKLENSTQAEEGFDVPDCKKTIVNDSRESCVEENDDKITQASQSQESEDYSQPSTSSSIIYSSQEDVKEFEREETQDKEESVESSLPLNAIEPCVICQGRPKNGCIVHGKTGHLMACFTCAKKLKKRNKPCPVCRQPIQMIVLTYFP
UPR CHOP confirm – activators of apoptotic CHOP UPR arm, confirmation, cell-based, CHO-CHOP luciferase reporter, single concentration | CHO-CHOP cells, CHOP-luciferase reporter luminescence; percent of tunicamycin response, DMSO as zero | shares compounds with CHOP UPR activ | activation, % at 10 µM | hit rate 64% among 1,000; in the data active = activation above about 33%
Large screens that a line does not name were inactive (follow-up assays come after a bar, where shown).

CCOc1cc(C2c3c(-c4ccccc4)n[nH]c3C(=O)N2c2ccc(C(=O)O)cc2)ccc1O (stereo not drawn)	CHOP UPR activ 45.4 | UPR CHOP confirm inactive
O=C(N/N=C/c1ccccn1)c1ccc(Cl)c(Cl)c1	CHOP UPR activ 207.9 | UPR CHOP confirm 233.0
Cc1ccccc1S(=O)(=O)NC1OC(=O)C(Cl)=C1Cl (stereo not drawn)	CHOP UPR activ 47.4 | UPR CHOP confirm 39.8
O=C(CN1CCN(S(=O)(=O)c2ccc(Br)cc2)CC1)c1ccc(O)c(O)c1	CHOP UPR activ 61.3 | UPR CHOP confirm inactive
CS(=O)(=O)N(CC(=O)O)c1ccc(C23CC4CC(CC(C4)C2)C3)cc1	none
Cn1c(SCC(=O)C(C)(C)C)nnc1-c1cccnc1	none
CCOc1ccc(S(=O)(=O)NCc2ccncc2)cc1NC(=O)c1ccccc1	none
O=C(Cn1cc(/C=C\[N+](=O)[O-])c2ccccc21)Nc1ccccc1	CHOP UPR activ 61 (no result: CSC inhib) | UPR CHOP confirm 115
COc1ccc2oc3ccccc3c(=O)c2c1	none
Cc1cc(O)c(-c2cc(O)c(C)cc2O)cc1O	CHOP UPR activ 74.1, T cruzi repl 55.4 (no result: Beta cell apopt) | UPR CHOP confirm 135.6
Cc1ccc(/C=C/C(=O)N2CC(C)CC(C)C2)o1 (stereo not drawn)	CSC inhib inconclusive, CHOP UPR activ 68.5 | UPR CHOP confirm inactive
COc1ccc(OC)c(CN2CCN(C(=O)c3cc4ccccc4cc3O)CC2)c1	none
CCOC(=O)C(=Cc1ccc(-n2ccnc2)cc1)C(=O)OCC	CSC inhib 86, CHOP UPR activ 188 | UPR CHOP confirm 142
Cc1ccc(C(=O)/C=C/c2ccc(-c3ccc(C)cc3)o2)cc1	CHOP UPR activ 94.1 | UPR CHOP confirm inactive
CNc1ncnc2c1ncn2[C@@H]1O[C@H](CO)[C@@H](O)[C@H]1O	none (no result: T cruzi repl)
COc1cc(C(CCN2CCCC2)c2c(OC)cc(OC)c3c(C)cc(=O)oc23)cc(OC)c1OC (stereo not drawn)	none
Oc1ccc(CN2CCN(Cc3ccccc3)CC2)c2cccnc12	CHOP UPR activ 71.0, T cruzi repl 64.0 | UPR CHOP confirm 94.1
Cc1ccccc1NC(=O)Cc1nc(COC(=O)c2cc([N+](=O)[O-])ccc2N)cs1	none
O=C(/C=C\c1ccc(-c2ccccc2)o1)c1ccccc1	CHOP UPR activ 78.9 | UPR CHOP confirm inactive
CC(C)N=c1scc(-c2ccco2)n1/N=C/c1ccc(O)c(O)c1	CSC inhib 99, CHOP UPR activ 159 (no result: T cruzi repl) | UPR CHOP confirm 127
Cc1nn(CC2CC2)c(=O)n1-c1ccccc1	CHOP UPR activ 48 | UPR CHOP confirm inactive
c1ccc(CSC2=NNC(c3ccccn3)S2)cc1 (stereo not drawn)	CSC inhib 124.6, CHOP UPR activ 240.3, T cruzi repl 63.3 | UPR CHOP confirm 312.8
CN(C)c1cccc(C(=O)OCCCC(=O)c2ccc(F)cc2)c1	none (no result: T cruzi repl)
CC(NC(=O)c1ccc([N+](=O)[O-])o1)C12CC3CC(CC(C3)C1)C2 (stereo not drawn)	CSC inhib 97.3, CHOP UPR activ 84.7 (no result: Beta cell apopt) | UPR CHOP confirm inactive
CCOc1cccc2cc(-c3csc(NC(=O)CCC(=O)N4CCC(C)CC4)n3)c(=O)oc12	XBP1 UPR activ 36.7, CHOP UPR activ 95.2 | UPR CHOP confirm inactive
O=C(CSC(=S)N1CCCC1)c1cc(Br)cc(Br)c1O	CHOP UPR activ 71.1 | UPR CHOP confirm 44.9
Cc1cc(C)c(C(CC(=O)c2cccs2)C(C#N)C#N)c(C)c1 (stereo not drawn)	CSC inhib inconclusive, CHOP UPR activ 46.9 | UPR CHOP confirm 95.2
CCOC(=O)CCCNC(=O)CN1CCC(c2nc3ccccc3s2)CC1	none (no result: CSC inhib)
O=C(C[C@H]1C/C=C\CCC(=O)OC[C@H]2CCCN2C1=O)NCCO	none (no result: CSC inhib, T cruzi repl)
COc1ccc(-c2oc(=O)c3cc(OC)c(OC)cc3c2C#CC2(O)CCCCC2)cc1	none (no result: T cruzi repl)
O=C(N/N=C/c1ccc(Cl)c([N+](=O)[O-])c1)c1cnccn1	none
